Legend:
DU-145 [1] = assay: In vitro cytotoxic activity against prostate carcinoma (DU-145) cells assayed by inhibition of [3H]-labeled thymidine incorporation; assay type: functional, cell-based; conditions: Homo sapiens
Summary of the method: (§1)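 Human tumour lines in 10% FBS medium (HT-29 and MES-SA in McCoy's 5a; NCI-H460 in RPMI 1640; DU-145 in MEM/Earle's), 37 °C, 5% CO2. Trypsin/EDTA-harvested, plated at 1 × 10⁴ cells/well, attached ~4 h. Serial dilutions tested, 8 wells/concentration. [methyl-³H]thymidine, 0.25 μCi/well, added at 24 h, then 48 more h (72 h total). Cells Triton-lysed, filter-harvested, counted. IC50 is the average of 3–5 determinations.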

HT-29 [2] = assay: In vitro cytotoxic activity against colon adenocarcinoma (HT-29) cells assayed by inhibition of [3H]-labeled thymidine incorporation; assay type: functional, cell-based; conditions: Homo sapiens; summary of the method: as §1
NCI-H460 [3] = assay: In vitro cytotoxic activity against nonsmall cell lung carcinoma (NCI-H460) cells assayed by inhibition of [3H]-labeled thymidine incorporation; assay type: functional, cell-based; conditions: Homo sapiens; summary of the method: as §1
MES-SA (Homo sapiens) [4] = assay: In vitro cytotoxic activity against uterine sarcoma (MES-SA) cells assayed by inhibition of [3H]-labeled thymidine incorporation
Lymphoma cell line = assay: Percent decrease of Lymphoma mass of animals treated with the compound; assay type: functional; design: scale not given: the % may be the effect or the level left
Summary of the method: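 Male SD rats, 2 months old, ~300 g, 4 per group. 10⁶ SD lymphoma cells given s.c. to the right flank. From day 10, drug in PBS pH 7.2 (3 mL, 1 mg/mL) was injected once daily next to the tumour for 10 days; controls got PBS only. Rats were killed 24 h later and lymphomas weighed. Result is mean mass decrease versus controls.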

HT-29 [5] = assay: In vitro cytotoxic activity against colon adenocarcinoma (HT-29) cells assayed by inhibition of [3H]-labeled thymidine incorporation; Not calculable; assay type: functional, cell-based, Homo sapiens; summary of the method: as §1
MES-SA (Homo sapiens) [6] = assay: In vitro cytotoxic activity against uterine sarcoma (MES-SA) cells assayed by inhibition of [3H]-labeled thymidine incorporation; Not calculable
DU-145 [7] = assay: In vitro cytotoxic activity against prostate carcinoma (DU-145) cells assayed by inhibition of [3H]-labeled thymidine incorporation; Not calculable; assay type: functional, cell-based, Homo sapiens; summary of the method: as §1
NCI-H460 [8] = assay: In vitro cytotoxic activity against nonsmall cell lung carcinoma (NCI-H460) cells assayed by inhibition of [3H]-labeled thymidine incorporation; Not calculable; assay type: functional, cell-based, Homo sapiens; summary of the method: as §1

Structure (SMILES)	IC50 (DU-145 [1]) [µM]	IC50 (HT-29 [2]) [nM]	IC50 (NCI-H460 [3]) [µM]	IC50 (MES-SA (Homo sapiens) [4]) [nM]	Activity (Lymphoma cell line) [%]	IC50 (HT-29 [5])	IC50 (MES-SA (Homo sapiens) [6])	IC50 (DU-145 [7])	IC50 (NCI-H460 [8])
CCCCCCCCCCCCCCCCOP(=O)([O-])COCC[N+](C)(C)C	17.2	4760	15.7	2110	41				
CCCCCCCCCCCCCCCOP(=O)([O-])COCC[N+](C)(C)C	19.9		18	9590		Not calculable			
CCCCCCCCCCCCOP(=O)([O-])COCC[N+](C)(C)C	133		138			Not calculable	Not calculable		
CCCCCCCCCCCCCCOP(=O)([O-])COCC[N+](C)(C)C		12200	40.3		30		Not calculable	Not calculable	
CCCCCCCCCCOP(=O)([O-])COCC[N+](C)(C)C						Not calculable	Not calculable	Not calculable	Not calculable
Nc1ccn([C@@H]2O[C@H](CO)[C@@H](O)C2(F)F)c(=O)n1 [GEMCITABINE]	0.0356	3	0.0078	9.2					
CCCCCCCCCCCCCCCCOP(=O)([O-])OCC[N+](C)(C)C [MILTEFOSINE]	24.9	6150	6.62	5350					
CC(=O)O[C@H]1C(=O)[C@@]2(C)[C@H]([C@H](OC(=O)c3ccccc3)[C@]3(O)C[C@H](OC(=O)[C@H](O)[C@@H](NC(=O)c4ccccc4)c4ccccc4)C(C)=C1C3(C)C)[C@]1(OC(C)=O)CO[C@@H]1C[C@@H]2O [PACLITAXEL]		0.16	0.00014	0.04					
CC[C@]1(O)C[C@H]2CN(CCc3c([nH]c4ccccc34)[C@@](C(=O)OC)(c3cc4c(cc3OC)N(C=O)[C@H]3[C@@](O)(C(=O)OC)[C@H](OC(C)=O)[C@]5(CC)C=CCN6CC[C@]43[C@@H]65)C2)C1 [VINCRISTINE]	0.00112	0.01	0.00013	0.02					

— ChEMBL document CHEMBL1134309, “O-Phosphonatomethylcholine, its analogues, alkyl esters, and their biological activity” (J Med Chem, 2001)
